# ChEMBL document CHEMBL1641569, “Synthetic conjugates of genistein affecting proliferation and mitosis of cancer cells” (Bioorg Med Chem, 2011)
# Legend:
# HCT-116 [1] = assay: Cytotoxicity against human HCT116 cells after 72 hrs by MTT assay; assay type: functional, cell-based; conditions: HCT-116, 72 h
# HCT-116 [2] = assay: Cell cycle arrest in human HCT116 cells assessed as accumulation at G2/M phase after 24 hrs by propidium iodide staining-based flow cytometry; assay type: functional
# Procedure, shortened: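 Subconfluent cultures exposed continuously to compound; floating and trypsinized adherent cells pooled, PBS-washed, fixed in ice-cold 70% ethanol 30 min, RNase (100 µg/mL) treated, stained with propidium iodide, DNA content measured by flow cytometry to give G1, S, G2/M, apoptotic (sub-G1) and polyploid fractions. Experiments repeated at least twice.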
# HCT-116 [3] = assay: Inhibition of mitosis in human HCT116 cells assessed as mitotic index at 20 uM after 24 hrs by fluorescence assay; assay type: functional
# Procedure, shortened: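 Cells treated 24 h, collected as for cell cycle analysis, cytospun, fixed in cold methanol, stained with 3 µM DAPI; mitotic cells counted among 1000 cells under 40× objective. Mean ± SD from three independent experiments.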
SMILES,IC50 (HCT-116 [1]) [µM],Activity (HCT-116 [2]),Activity (HCT-116 [3])
O=c1c(-c2ccc(O)cc2)coc2cc(OCCCO)cc(O)c12,23.9,,
CC(=O)OC[C@H]1O[C@H](OCCCOc2cc(O)c3c(=O)c(-c4ccc(O)cc4)coc3c2)C=C[C@@H]1OC(C)=O,19.9,,
CC(=O)OC[C@H]1O[C@@H](O[C@H]2C=C[C@@H](OCCCCCOc3cc(O)c4c(=O)c(-c5ccc(O)cc5)coc4c3)O[C@@H]2COC(C)=O)[C@H](OC(C)=O)[C@@H](OC(C)=O)[C@H]1OC(C)=O,> 20,,
CCCO[C@H]1C=C[C@@H](OC(C)=O)[C@H](C)O1,550,,
CC(=O)O[C@@H]1C=C[C@H](OCCCCCOc2cc(O)c3c(=O)c(-c4ccc(O)cc4)coc3c2)O[C@H]1C,8.08,Dose-dependent effect,3.5
O=c1c(-c2ccc(O)cc2)coc2cc(OCCO)cc(O)c12,25,,
